Test results: ChEMBL document CHEMBL5724801, “EUbOPEN Chemogenomics Library - Multiplex” (2024)
“And” between values parts separate entries of the source, which are not always exact repeats. Equal values may be shown once.

Test system: HEK-293T
Assay: Multiplex assay against HEK293T
Type: toxicity, cell-based
Settings: human
How it was run: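 Phenotypes for tubulin, mitochondrial mass and membrane permeability are expressed as per cents of healthy-nucleus cells. Cells were stained live at seeding with Hoechst33342, BioTracker Green Microtubule Cytoskeleton Dye, MitoTracker Red and Annexin V Alexa Fluor 680, then imaged after compound addition on a CQ1 microscope at 37°C and 5% CO2. Machine-learning gating in CellPathfinder separated Hoechst high-intensity objects from normal cells, divided normal cells by nuclear state (healthy, pyknosed, fragmented) and divided pyknosed cells into mitotic or apoptotic.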

[1] = 12 h, 1 µM, compound concentration 1 uM
[2] = 12 h, 10 µM, compound concentration 10 uM
[3] = 24 h, 1 µM, compound concentration 1 uM
[4] = 24 h, 10 µM, compound concentration 10 uM
[5] = 48 h, 1 µM, compound concentration 1 uM
[6] = 48 h, 10 µM, compound concentration 10 uM

## CC(C)(C)c1cc(NC(=O)Nc2ccc(-c3cn4c(n3)sc3cc(OCCN5CCOCC5)ccc34)cc2)no1 [QUIZARTINIB]
[1]
  Population Apoptotic (%): 27% and 34%
  Population Fragmented Nuclei (%): 5%
  Population Healthy Nuclei (%): 83% and 80%
  Population Hoechst High Intensity Objects (%): 10% and 6%
  Population Membrane Permeable-Phenotype (%): 0%
  Population Mitochondria Different-Phenotype (%): 40% and 58%
  Population Mitotic Cells (%): 72% and 65%
  Population Normal (%): 89% and 93%
  Population Pyknosed Nuclei (%): 11% and 14%
  Population Tubulin-Different-Phenotype (%): 35% and 26%
  Total Cell Count: 377 and 345
[2]
  Population Apoptotic (%): 53% and 73%
  Population Fragmented Nuclei (%): 7%
  Population Healthy Nuclei (%): 71%
  Population Hoechst High Intensity Objects (%): 23% and 12%
  Population Membrane Permeable-Phenotype (%): 0%
  Population Mitochondria Different-Phenotype (%): 78% and 81%
  Population Mitotic Cells (%): 46% and 26%
  Population Normal (%): 76% and 87%
  Population Pyknosed Nuclei (%): 21%
  Population Tubulin-Different-Phenotype (%): 68% and 63%
  Total Cell Count: 324 and 293
[3]
  Population Apoptotic (%): 41% and 38%
  Population Fragmented Nuclei (%): 7% and 5%
  Population Healthy Nuclei (%): 84%
  Population Hoechst High Intensity Objects (%): 6% and 4%
  Population Membrane Permeable-Phenotype (%): 0%
  Population Mitochondria Different-Phenotype (%): 26% and 40%
  Population Mitotic Cells (%): 58% and 61%
  Population Normal (%): 93% and 95%
  Population Pyknosed Nuclei (%): 7% and 10%
  Population Tubulin-Different-Phenotype (%): 21% and 17%
  Total Cell Count: 491 and 440
[4]
  Population Apoptotic (%): 62% and 69%
  Population Fragmented Nuclei (%): 8% and 9%
  Population Healthy Nuclei (%): 79% and 78%
  Population Hoechst High Intensity Objects (%): 16% and 9%
  Population Membrane Permeable-Phenotype (%): 0%
  Population Mitochondria Different-Phenotype (%): 63% and 75%
  Population Mitotic Cells (%): 37% and 30%
  Population Normal (%): 83% and 90%
  Population Pyknosed Nuclei (%): 12% and 11%
  Population Tubulin-Different-Phenotype (%): 57% and 50%
  Total Cell Count: 413 and 321
[5]
  Population Apoptotic (%): 21%
  Population Fragmented Nuclei (%): 12% and 10%
  Population Healthy Nuclei (%): 80% and 82%
  Population Hoechst High Intensity Objects (%): 3% and 2%
  Population Membrane Permeable-Phenotype (%): 2% and 0%
  Population Mitochondria Different-Phenotype (%): 11% and 24%
  Population Mitotic Cells (%): 78%
  Population Normal (%): 96% and 97%
  Population Pyknosed Nuclei (%): 6%
  Population Tubulin-Different-Phenotype (%): 15% and 18%
  Total Cell Count: 851 and 566
[6]
  Population Apoptotic (%): 57% and 58%
  Population Fragmented Nuclei (%): 9% and 11%
  Population Healthy Nuclei (%): 77% and 73%
  Population Hoechst High Intensity Objects (%): 9% and 12%
  Population Membrane Permeable-Phenotype (%): 1% and 0%
  Population Mitochondria Different-Phenotype (%): 40% and 59%
  Population Mitotic Cells (%): 42% and 41%
  Population Normal (%): 90% and 87%
  Population Pyknosed Nuclei (%): 12% and 14%
  Population Tubulin-Different-Phenotype (%): 35% and 37%
  Total Cell Count: 583 and 392

## Cc1ccc(/C(=C\CN2CCCC2)c2ccccn2)cc1 [TRIPROLIDINE]
[1]
  Population Apoptotic (%): 34% and 50%
  Population Fragmented Nuclei (%): 6% and 3%
  Population Healthy Nuclei (%): 83% and 84%
  Population Hoechst High Intensity Objects (%): 7% and 5%
  Population Membrane Permeable-Phenotype (%): 0%
  Population Mitochondria Different-Phenotype (%): 45% and 55%
  Population Mitotic Cells (%): 65% and 50%
  Population Normal (%): 92% and 94%
  Population Pyknosed Nuclei (%): 9% and 11%
  Population Tubulin-Different-Phenotype (%): 24% and 17%
  Total Cell Count: 424 and 446
[2]
  Population Apoptotic (%): 44%
  Population Fragmented Nuclei (%): 10% and 6%
  Population Healthy Nuclei (%): 72% and 77%
  Population Hoechst High Intensity Objects (%): 15% and 8%
  Population Membrane Permeable-Phenotype (%): 0%
  Population Mitochondria Different-Phenotype (%): 67% and 74%
  Population Mitotic Cells (%): 56%
  Population Normal (%): 84% and 91%
  Population Pyknosed Nuclei (%): 16% and 15%
  Population Tubulin-Different-Phenotype (%): 53% and 45%
  Total Cell Count: 368 and 344
[3]
  Population Apoptotic (%): 30%
  Population Fragmented Nuclei (%): 10% and 9%
  Population Healthy Nuclei (%): 78% and 82%
  Population Hoechst High Intensity Objects (%): 3% and 7%
  Population Membrane Permeable-Phenotype (%): 0%
  Population Mitochondria Different-Phenotype (%): 27% and 34%
  Population Mitotic Cells (%): 70% and 69%
  Population Normal (%): 96% and 92%
  Population Pyknosed Nuclei (%): 10% and 7%
  Population Tubulin-Different-Phenotype (%): 18% and 9%
  Total Cell Count: 574 and 541
[4]
  Population Apoptotic (%): 36% and 27%
  Population Fragmented Nuclei (%): 8% and 9%
  Population Healthy Nuclei (%): 78% and 80%
  Population Hoechst High Intensity Objects (%): 9% and 4%
  Population Membrane Permeable-Phenotype (%): 0%
  Population Mitochondria Different-Phenotype (%): 55% and 54%
  Population Mitotic Cells (%): 63% and 72%
  Population Normal (%): 90% and 95%
  Population Pyknosed Nuclei (%): 13% and 10%
  Population Tubulin-Different-Phenotype (%): 43% and 26%
  Total Cell Count: 490 and 464
[5]
  Population Apoptotic (%): 16% and 37%
  Population Fragmented Nuclei (%): 14% and 10%
  Population Healthy Nuclei (%): 79% and 84%
  Population Hoechst High Intensity Objects (%): 1% and 3%
  Population Membrane Permeable-Phenotype (%): 2% and 1%
  Population Mitochondria Different-Phenotype (%): 17% and 13%
  Population Mitotic Cells (%): 83% and 62%
  Population Normal (%): 98% and 96%
  Population Pyknosed Nuclei (%): 6% and 4%
  Population Tubulin-Different-Phenotype (%): 11% and 6%
  Total Cell Count: 950 and 837
[6]
  Population Apoptotic (%): 43% and 33%
  Population Fragmented Nuclei (%): 16% and 13%
  Population Healthy Nuclei (%): 74% and 78%
  Population Hoechst High Intensity Objects (%): 6% and 4%
  Population Membrane Permeable-Phenotype (%): 0% and 1%
  Population Mitochondria Different-Phenotype (%): 46% and 43%
  Population Mitotic Cells (%): 56% and 66%
  Population Normal (%): 93% and 95%
  Population Pyknosed Nuclei (%): 9% and 7%
  Population Tubulin-Different-Phenotype (%): 29% and 25%
  Total Cell Count: 674 and 644
